Reference: ChEMBL document CHEMBL1687868, “Bioactive compounds from the fern Lepisorus contortus” (J Nat Prod, 2011)
Active and inactive are the calls of the source. The rule behind the calls is not given here.

Tests used:
[1] = Inhibition of TNF-alpha-induced NFkappaB activation in human HEK293 cells after 6 hrs by luciferase reporter gene assay; assay type: cell-based; settings: HEK293, 6 h
RAW264.7 = experiment: Inhibition of NO production in mouse RAW264.7 cells at 20 ug/ml after 30 mins by Griess assay; assay type: functional, cell-based; settings: in the assay text read “after 24 hrs” for “after 30 mins”
In short: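 RAW 264.7 cells plated for 24 h. Compound in phenol red-free DMEM added 30 min before LPS (1 µg/mL), then 24 h incubation. Nitrite measured with Griess reagent (1% sulfanilamide, 0.1% N-(1-naphthyl)ethylenediamine in 2.5% H3PO4) at 540 nm, against an NaNO2 standard curve.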

[2] = Cytotoxicity against mouse Hepa-1c1c7 cells assessed as cell growth inhibition at 20 ug/ml after 72 hrs by sulforhodamine B assay; assay type: cell-based; settings: hepa-1c1c7, 72 h
In short: (§1)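 Cells held in medium with 10% heat-inactivated FBS and penicillin/streptomycin/amphotericin B (Hepa1c1c7 in α-MEM; MCF-7 in MEME plus 10 mg/L insulin). Samples added in triplicate, 37 °C, 5% CO2, 72 h. Cells fixed with cold 20% TCA at 4 °C for 30 min, stained with 0.4% sulforhodamine B, dye dissolved in 10 mM Tris pH 10, OD read at 515 nm. Growth given as % of 10% aqueous DMSO control.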

[3] = target: T1, Prostaglandin G/H synthase 2 (Homo sapiens) (UniProt P35354); experiment: Inhibition of human COX2 assessed as PGE2 formation at 10 ug/ml by LC-MS-MS analysis
T1 sequence (whole entry): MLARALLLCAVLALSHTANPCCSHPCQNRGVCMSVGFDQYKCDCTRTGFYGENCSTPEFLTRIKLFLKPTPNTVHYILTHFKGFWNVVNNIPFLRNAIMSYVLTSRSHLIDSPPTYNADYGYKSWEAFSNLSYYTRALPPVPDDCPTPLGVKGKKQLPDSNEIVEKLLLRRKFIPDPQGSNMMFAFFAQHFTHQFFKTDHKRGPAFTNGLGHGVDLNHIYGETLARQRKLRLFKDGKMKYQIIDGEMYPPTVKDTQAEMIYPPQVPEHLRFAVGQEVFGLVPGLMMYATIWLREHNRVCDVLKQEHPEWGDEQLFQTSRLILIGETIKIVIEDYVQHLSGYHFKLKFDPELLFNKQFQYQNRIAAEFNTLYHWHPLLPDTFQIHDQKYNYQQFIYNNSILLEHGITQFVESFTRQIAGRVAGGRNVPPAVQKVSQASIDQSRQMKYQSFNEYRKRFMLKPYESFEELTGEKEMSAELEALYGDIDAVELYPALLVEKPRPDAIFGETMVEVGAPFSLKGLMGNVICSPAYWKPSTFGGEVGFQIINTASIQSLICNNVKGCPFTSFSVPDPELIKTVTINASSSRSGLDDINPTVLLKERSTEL
In short: (§2)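 COX-1 (ovine) or COX-2 (human), 0.2 µg, activated in Tris-HCl pH 8.0 with hematin (1 µM final) and L-epinephrine (2 mM final). Test solution preincubated 10 min at 37 °C. Reaction started with arachidonic acid (5 µM final), stopped with HCl after 2 min. d4-PGE2 added as internal standard and PGE2 extracted with […] for LC-MS.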

[4] = target: T2, Prostaglandin G/H synthase 1 (Ovis aries) (UniProt P05979); experiment: Inhibition of ovine COX1 assessed as PGE2 formation at 10 ug/ml by LC-MS-MS analysis; in short: as §2
T2 sequence (whole entry): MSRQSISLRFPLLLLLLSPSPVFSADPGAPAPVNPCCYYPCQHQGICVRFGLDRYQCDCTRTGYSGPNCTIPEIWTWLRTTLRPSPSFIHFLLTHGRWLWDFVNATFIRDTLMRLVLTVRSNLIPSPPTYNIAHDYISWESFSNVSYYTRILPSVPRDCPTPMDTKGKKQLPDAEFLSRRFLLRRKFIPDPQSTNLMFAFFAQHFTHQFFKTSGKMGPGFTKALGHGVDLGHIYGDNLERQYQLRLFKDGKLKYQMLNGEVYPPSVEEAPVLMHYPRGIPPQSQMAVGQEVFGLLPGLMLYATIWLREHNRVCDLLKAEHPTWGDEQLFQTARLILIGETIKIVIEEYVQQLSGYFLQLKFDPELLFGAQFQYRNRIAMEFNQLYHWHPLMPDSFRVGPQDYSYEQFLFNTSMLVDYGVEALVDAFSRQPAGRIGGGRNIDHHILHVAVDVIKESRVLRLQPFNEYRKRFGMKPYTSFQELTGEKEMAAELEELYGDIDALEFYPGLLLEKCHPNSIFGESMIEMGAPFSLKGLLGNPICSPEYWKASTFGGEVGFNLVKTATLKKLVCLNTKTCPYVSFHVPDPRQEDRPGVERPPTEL

MCF7 = experiment: Cytotoxicity against human MCF7 cells assessed as cell growth inhibition at 20 ug/ml after 72 hrs by sulforhodamine B assay; assay type: functional, cell-based; in short: as §1
Aromatase = target: T3, Aromatase (Homo sapiens, UniProt P11511); experiment: Inhibition of aromatase preincubated with 2.6 mM NADP+ for 10 mins before substrate addition measured after 30 mins by fluorescence assay
T3 sequence (P11511 whole entry): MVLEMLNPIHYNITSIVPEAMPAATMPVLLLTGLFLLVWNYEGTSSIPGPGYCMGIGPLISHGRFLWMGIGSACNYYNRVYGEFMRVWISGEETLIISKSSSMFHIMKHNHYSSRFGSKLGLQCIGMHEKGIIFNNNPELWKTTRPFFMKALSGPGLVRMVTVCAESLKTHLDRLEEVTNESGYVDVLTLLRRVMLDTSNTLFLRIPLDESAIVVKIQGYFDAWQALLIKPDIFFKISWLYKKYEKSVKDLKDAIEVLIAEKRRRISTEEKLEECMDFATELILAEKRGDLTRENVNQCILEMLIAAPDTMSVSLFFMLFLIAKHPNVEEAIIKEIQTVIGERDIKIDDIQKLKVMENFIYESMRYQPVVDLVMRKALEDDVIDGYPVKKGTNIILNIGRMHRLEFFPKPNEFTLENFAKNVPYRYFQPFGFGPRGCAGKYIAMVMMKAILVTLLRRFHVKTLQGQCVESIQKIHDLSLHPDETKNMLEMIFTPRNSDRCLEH
In short: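 Compounds preincubated 10 min at 37 °C with NADPH-regenerating system (2.6 mM NADP+, 7.6 mM glucose 6-phosphate, G6PDH, MgCl2, albumin; 50 mM K phosphate pH 7.4). CYP19 with 0.4 µM dibenzylfluorescein then added for 30 min at 37 °C. Stopped with 2 N NaOH and held a further 2 h at 37 °C. Fluorescence read at ex 485/em 530. Five concentrations; three independent experiments in duplicate.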

Row | IC50 [1] [µM] | inhibition [3] | inhibition [4] | IC50 (Aromatase) [µM] | SMILES | inhibition (RAW264.7) | Activity [2] | Activity (MCF7)
1 | – | inactive | inactive | – | COc1c(-c2ccc(O)c(O)c2)oc2cc(O[C@@H]3O[C@H](CO)[C@@H](O)[C@H](O)[C@H]3O)cc(O)c2c1=O [TRANSILIN] | inactive | Non-toxic | Not toxic
2 | – | inactive | inactive | 35.3 | O=C(/C=C/c1ccc(O)c(O)c1)OC[C@H]1O[C@@H](OCCc2ccc(O)c(O)c2)[C@H](O)[C@@H](O)[C@@H]1O [CALCEOLARIOSIDE B] | inactive | Non-toxic | Not toxic
3 | – | inactive | inactive | – | COc1c(-c2ccc(O)cc2)oc2cc(O[C@@H]3O[C@H](CO)[C@@H](O)[C@H](O)[C@H]3O)cc(O)c2c1=O | inactive | Non-toxic | Not toxic
4 | – | inactive | inactive | 32.3 | O=C(/C=C/c1ccc(O)c(O)c1)OC[C@H]1O[C@@H](OCCc2ccc(O)c(O)c2)[C@H](O[C@@H]2OC[C@](O)(CO)[C@H]2O)[C@@H](O)[C@@H]1O | inactive | Non-toxic | Not toxic
5 | – | inactive | inactive | – | O=c1c(O[C@@H]2O[C@H](CO)[C@@H](O)[C@H](O)[C@H]2O)c(-c2ccc(O)c(O)c2)oc2cc(O)cc(O)c12 [ISOQUERCETIN] | inactive | Non-toxic | Not toxic
6 | – | inactive | inactive | – | COc1c(-c2ccc(O)c(O)c2)oc2cc(O[C@@H]3O[C@H](CO[C@@H]4O[C@@H](C)[C@H](O)[C@@H](O)[C@H]4O)[C@@H](O)[C@H](O)[C@H]3O)cc(O)c2c1=O | inactive | Non-toxic | Not toxic
7 | – | inactive | inactive | – | COc1c(-c2ccc(O)cc2)oc2cc(O[C@@H]3O[C@H](CO[C@@H]4O[C@@H](CO)[C@H](O)[C@H]4O)[C@@H](O)[C@H](O)[C@H]3O)cc(O)c2c1=O | inactive | Non-toxic | Not toxic
8 | – | inactive | inactive | – | COc1c(-c2ccc(O)cc2)oc2cc(O[C@@H]3O[C@H](CO[C@@H]4O[C@@H](C)[C@H](O)[C@@H](O)[C@H]4O)[C@@H](O)[C@H](O)[C@H]3O)cc(O)c2c1=O | inactive | Non-toxic | Not toxic

The remaining lines, values behind:

Row | SMILES | IC50 [1] [µM] | inhibition [3] | inhibition [4] | IC50 (Aromatase) [µM] | inhibition (RAW264.7) | Activity [2] | Activity (MCF7)
9 | Cc1ccc(S(=O)(=O)N[C@@H](Cc2ccccc2)C(=O)CCl)cc1 [TPCK] | 3.76 | – | – | – | – | – | –
10 | O=C(/C=C/c1ccc(O)c(O)c1)O[C@H]1[C@H](O)[C@@H](O[C@@H]2OC[C@](O)(CO)[C@H]2O)[C@H](OCCc2ccc(O)c(O)c2)O[C@@H]1CO [FUCATOSIDE A] | – | inactive | inactive | – | inactive | Non-toxic | Not toxic
11 | COc1cc([C@@H](O)[C@@H](CO)Oc2ccc(/C=C/CO)cc2OC)ccc1O (relative stereo) | – | inactive | inactive | – | inactive | Non-toxic | Not toxic
12 | O=C(/C=C/c1ccc(O)c(O)c1)O[C@H]1[C@H](O)[C@@H](CO)O[C@@H](OCCc2ccc(O)cc2)[C@@H]1O[C@@H]1OC[C@](O)(CO)[C@H]1O | – | inactive | inactive | – | inactive | Non-toxic | Not toxic
13 | O=C(/C=C/c1ccc(O)c(O)c1)O[C@H]1[C@H](O)[C@@H](O[C@@H]2OC[C@](O)(CO)[C@H]2O)[C@H](OCCc2ccc(O)cc2)O[C@@H]1CO | – | inactive | inactive | 30.7 | inactive | Non-toxic | Not toxic
14 | O=c1ccn([C@@H]2O[C@H](CO)[C@@H](O)[C@@H]2O)c(=O)[nH]1 [ARAURIDINE] | – | inactive | inactive | – | inactive | Non-toxic | Not toxic
15 | OC[C@H]1O[C@@H](OCCc2ccc(O)c(O)c2)[C@H](O)[C@@H](O)[C@@H]1O | – | inactive | inactive | – | inactive | Non-toxic | Not toxic
16 | O=C(/C=C/c1ccc(O)c(O)c1)O[C@H]1[C@H](O)[C@@H](CO)O[C@@H](OCCc2ccc(O)c(O)c2)[C@@H]1O[C@@H]1OC[C@](O)(CO)[C@H]1O | – | inactive | inactive | 26.8 | inactive | Non-toxic | Not toxic
